# Experimental data reported in publication PMC5538152 (Pharmacognosy Magazine, 2017).
# How the values were obtained:
# caspase 8 in HT29 cells = experiment: Active caspase 8 by flow cytometry; type: cell-based, human; conditions: 72 h of treatment
# Summary of the method: (§1)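 HT29 cells were seeded at 1 × 10^5 cells/ml overnight, then exposed to test compound at 8, 14 or 28 μM for 72 h (37°C, 5% CO2), with untreated cells in 0.5% DMSO as control. Harvested, PBS-washed cells were labelled 45 min at 37°C with FITC-IETD-FMK (caspase 8) or FITC-LEHD-FMK (caspase 9), then washed and read by flow cytometry in FL1. Means ± SD, ≥3 independent experiments.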
# HT29 cells [1] = experiment: Cell cycle analysis; type: cell-based, human; conditions: 72 h; for Percentage of cells in G2-M phase (Dip G2): untreated 7.70%; for Percentage of cells in G0-G1 phase (Dip G1): untreated 65.54%
# caspase 9 in HT29 cells = experiment: Active caspase 9 by flow cytometry; type: cell-based, human; conditions: 72 h of treatment
# Summary of the method: as §1
# HT29 cells [2] = experiment: Nuclear morphology by Hoechst 33342/propidium iodide staining; type: cell-based, human; conditions: 8 μM, 48 h
# Summary of the method: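 Overnight cultures (1 × 10^5 cells/ml) were given test compound at 8, 14 or 28 μM or 0.5% DMSO for 48 h at 37°C, 5% CO2. Cells were harvested, washed in cold PBS and incubated with Hoechst 33342 (10 μg/ml) for 7 min at 37°C. PI (2.5 μg/ml) was then added for 15 min in the dark at room temperature. Cells were dried on slides and nuclei examined by fluorescence microscopy at ×630.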
# HT29 cells [3] = experiment: Cell morphology by phase contrast microscopy; type: cell-based, human; conditions: 8, 14, 28 μM; dose- and time-dependent
# [4] = system: DLD-1 colon carcinoma cell line; conditions: read-out: IC50 against DLD-1; cited from earlier work
# [5] = system: CCD-18Co normal human colon fibroblast cell line; experiment: In vitro cytotoxicity assay; type: cell-based; conditions: 72 h
# [6] = system: HeLa cervical carcinoma cell line; conditions: read-out: IC50 against HeLa; cited from earlier work
# caspase 8 and caspase 9 = conditions: cited from earlier work
compound,measurement,setting,value
"C=CC(C)(C)c1cc2cc3c(cc2oc1=O)OC(C(C)(C)OC(C)=O)C3 (stereo not shown) [Rutamarin (8), rutamarin]",Caspase 8 activation relative to untreated cells,caspase 8 in HT29 cells,15 fold
same,Percentage of cells in G2-M phase (Dip G2),HT29 cells [1]; 8 μM,12.05%
same,Percentage of cells in G0-G1 phase (Dip G1),HT29 cells [1]; 8 μM,75.26%
same,Percentage of cells in G2-M phase (Dip G2),HT29 cells [1]; 14 μM,12.60%
same,Percentage of cells in G0-G1 phase (Dip G1),HT29 cells [1]; 14 μM,76.20%
same,Percentage of cells in G2-M phase (Dip G2),HT29 cells [1]; 28 μM,15.24%
same,Percentage of cells in G0-G1 phase (Dip G1),HT29 cells [1]; 28 μM,76.58%
same,Caspase 9 activation relative to untreated cells,caspase 9 in HT29 cells,4 fold
same,Nuclear morphology,HT29 cells [2],chromatin condensation
same,Cellular morphological changes,HT29 cells [3],"apoptotic bodies, cell shrinkage, detachment, and rounding were observed"
same,IC50,[4],37.5 µM
same,Toxicity to normal colon cells (words),[5]; listed as Rutamarin,not toxic to CCD-18Co cells
same,Toxicity to normal colon cells (words),[5]; listed as rutamarin,exerted no damage against the normal cells
same,IC50,"[5]; Homo sapiens, CCD-18Co, read-out: IC50 (μM), CCD-18Co, 72 h of incubation, SRB",≥ 100 µM
same,IC50,[6],50.7 µM
CCCC(=O)c1c(O)c(C/C=C(\C)CCC=C(C)C)c(O)c2c([C@@H](O)CC)cc(=O)oc12 [kayeassamin A],Caspase activation,caspase 8 and caspase 9,activate caspase 8 more than caspase 9
